Source: ChEMBL document CHEMBL2040757, “New N-arylamino biquinoline derivatives: synthesis, antimicrobial, antituberculosis, and antimalarial evaluation” (Eur J Med Chem, 2012)
Converted amounts (≈) assume the structure as drawn.

What was measured:
Bacillus subtilis = assay: Antibacterial activity against Bacillus subtilis MTCC 441 by broth microdilution method; assay type: functional
Method in brief: (§1)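 Broth microdilution per NCCLS, with serial dilutions in Mueller Hinton broth and DMSO as diluent. Tubes were incubated overnight at 37 °C. MIC was the lowest concentration giving no visible growth, with the control organism's MIC read to verify concentrations. Tubes without growth were subcultured overnight at 37 °C to judge bacteriostatic versus bactericidal action.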

Vibrio cholerae = assay: Antibacterial activity against Vibrio cholerae MTCC 3906 by broth microdilution method; assay type: functional
Clostridium tetani = assay: Antibacterial activity against Clostridium tetani MTCC 449 by broth microdilution method; assay type: functional
Aspergillus fumigatus = assay: Antifungal activity against Aspergillus fumigatus MTCC 3008 by broth microdilution method; assay type: functional
[1] = system: Mycobacterium tuberculosis; assay: Growth inhibition of Mycobacterium tuberculosis H37Rv at 6.25 ug/mL after 12 to 28 days relative to control; assay type: functional
Candida albicans = assay: Antifungal activity against Candida albicans MTCC 227 by broth microdilution method; assay type: functional
Streptococcus pneumoniae = assay: Antibacterial activity against Streptococcus pneumoniae MTCC 1936 by broth microdilution method; assay type: functional; method in brief: as §1
Salmonella typhi = assay: Antibacterial activity against Salmonella typhi MTCC 98 by broth microdilution method; assay type: functional, Salmonella enterica subsp. enterica serovar Typhi; conditions: Salmonella enterica
Plasmodium falciparum = assay: Antimalarial activity against trophozoite stage of chloroquine-sensitive Plasmodium falciparum 3D7 infected in human erythrocytes after 48 hrs; assay type: functional, organism-based; conditions: 3D7, 48 h
Method in brief: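 Parasites were kept in continuous culture in A+ human erythrocytes in RPMI with 10% human serum. Sorbitol-synchronized trophozoites at 1–2% parasitaemia and 2.5% haematocrit were exposed to serial dilutions (maximum 1 mg/ml; 0.02% final DMSO) for 48 h at 37 °C. Growth inhibition was measured; chloroquine and quinine served as positive controls. IC50 came from duplicate experiments.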

Escherichia coli = assay: Antibacterial activity against Escherichia coli MTCC 443 by broth microdilution method; assay type: functional; method in brief: as §1

| Structure (SMILES) | MIC (Bacillus subtilis) | MIC (Vibrio cholerae) | MIC (Clostridium tetani) | MIC (Aspergillus fumigatus) | inhibition at 6.25 µg/mL [1] | MIC (Candida albicans) | MIC (Streptococcus pneumoniae) | MIC (Salmonella typhi) | IC50 (Plasmodium falciparum) | MIC (Escherichia coli) |
| --- | --- | --- | --- | --- | --- | --- | --- | --- | --- | --- |
| CC1(C)CC(=O)C2=C(C1)N(Nc1ccc(Br)cc1)C(N)=C(C#N)C2c1cc2ccccc2nc1Cl (configuration not stated) | 200 µg/mL (≈ 364 µM) | 100 µg/mL (≈ 182 µM) | 500 µg/mL (≈ 911 µM) | > 1000 µg/mL | 33% | > 1000 µg/mL | 100 µg/mL (≈ 182 µM) | 250 µg/mL (≈ 455 µM) | 0.54 µg/mL (≈ 0.984 µM) | 250 µg/mL (≈ 455 µM) |
| Cc1ccc(NN2C(N)=C(C#N)C(c3cc4cc(Cl)ccc4nc3Cl)C3=C2CC(C)(C)CC3=O)cc1 (configuration not stated) | 500 µg/mL (≈ 964 µM) | 250 µg/mL (≈ 482 µM) | 250 µg/mL (≈ 482 µM) | 500 µg/mL (≈ 964 µM) | 72% | 500 µg/mL (≈ 964 µM) | 500 µg/mL (≈ 964 µM) | 250 µg/mL (≈ 482 µM) | 0.014 µg/mL (≈ 0.027 µM) | 250 µg/mL (≈ 482 µM) |
| COc1ccc2nc(Cl)c(C3C(C#N)=C(N)N(Nc4ccccc4)C4=C3C(=O)CC(C)(C)C4)cc2c1 (configuration not stated) | 250 µg/mL (≈ 500 µM) | 500 µg/mL (≈ 1000 µM) | 500 µg/mL (≈ 1000 µM) | 500 µg/mL (≈ 1000 µM) | 80% | 250 µg/mL (≈ 500 µM) | 250 µg/mL (≈ 500 µM) | 250 µg/mL (≈ 500 µM) | 0.22 µg/mL (≈ 0.44 µM) | 250 µg/mL (≈ 500 µM) |
| CC1(C)CC(=O)C2=C(C1)N(Nc1ccccc1)C(N)=C(C#N)C2c1cc2cc(Cl)ccc2nc1Cl (configuration not stated) | 1000 µg/mL (≈ 1980 µM) | 1000 µg/mL (≈ 1980 µM) | 1000 µg/mL (≈ 1980 µM) | 1000 µg/mL (≈ 1980 µM) | 5% | 1000 µg/mL (≈ 1980 µM) | 1000 µg/mL (≈ 1980 µM) | 250 µg/mL (≈ 496 µM) | 0.21 µg/mL (≈ 0.416 µM) | 200 µg/mL (≈ 396 µM) |
| Cc1ccc(NN2C(N)=C(C#N)C(c3cc4cc(C)ccc4nc3Cl)C3=C2CC(C)(C)CC3=O)cc1 (configuration not stated) | 200 µg/mL (≈ 402 µM) | 500 µg/mL (≈ 1000 µM) | 250 µg/mL (≈ 502 µM) | 500 µg/mL (≈ 1000 µM) | 32% | 500 µg/mL (≈ 1000 µM) | 200 µg/mL (≈ 402 µM) | 500 µg/mL (≈ 1000 µM) | 0.22 µg/mL (≈ 0.442 µM) | 500 µg/mL (≈ 1000 µM) |
| Cc1ccc(NN2C(N)=C(C#N)C(c3cc4ccccc4nc3Cl)C3=C2CC(C)(C)CC3=O)cc1 (configuration not stated) | 250 µg/mL (≈ 517 µM) | 250 µg/mL (≈ 517 µM) | 250 µg/mL (≈ 517 µM) | 500 µg/mL (≈ 1030 µM) | 8% | 500 µg/mL (≈ 1030 µM) | 500 µg/mL (≈ 1030 µM) | 200 µg/mL (≈ 413 µM) | 0.005 µg/mL (≈ 0.0103 µM) | 200 µg/mL (≈ 413 µM) |
| Cc1ccc2nc(Cl)c(C3C(C#N)=C(N)N(Nc4ccc(Br)cc4)C4=C3C(=O)CC(C)(C)C4)cc2c1 (configuration not stated) | 200 µg/mL (≈ 355 µM) | 250 µg/mL (≈ 444 µM) | 250 µg/mL (≈ 444 µM) | > 1000 µg/mL | 47% | 250 µg/mL (≈ 444 µM) | 250 µg/mL (≈ 444 µM) | 250 µg/mL (≈ 444 µM) | 0.012 µg/mL (≈ 0.0213 µM) | 250 µg/mL (≈ 444 µM) |
| CC1(C)CC(=O)C2=C(C1)N(Nc1ccc(Cl)cc1)C(N)=C(C#N)C2c1cc2ccccc2nc1Cl (configuration not stated) | 500 µg/mL (≈ 991 µM) | 500 µg/mL (≈ 991 µM) | 250 µg/mL (≈ 496 µM) | 500 µg/mL (≈ 991 µM) | 22% | 250 µg/mL (≈ 496 µM) | 500 µg/mL (≈ 991 µM) | 500 µg/mL (≈ 991 µM) | 0.42 µg/mL (≈ 0.833 µM) | 200 µg/mL (≈ 396 µM) |
| COc1ccc(NN2C(N)=C(C#N)C(c3cc4cc(Cl)ccc4nc3Cl)C3=C2CC(C)(C)CC3=O)cc1 (configuration not stated) | 250 µg/mL (≈ 468 µM) | 250 µg/mL (≈ 468 µM) | 200 µg/mL (≈ 374 µM) | > 1000 µg/mL | 22% | 100 µg/mL (≈ 187 µM) | 250 µg/mL (≈ 468 µM) | 200 µg/mL (≈ 374 µM) | 0.026 µg/mL (≈ 0.0486 µM) | 250 µg/mL (≈ 468 µM) |
| CO[C@H]1/C=C/O[C@@]2(C)Oc3c(C)c(O)c4c(O)c(c(/C=N/N5CCN(C)CC5)c(O)c4c3C2=O)NC(=O)/C(C)=C\C=C\[C@H](C)[C@H](O)[C@@H](C)[C@@H](O)[C@@H](C)[C@H](OC(C)=O)[C@@H]1C [RIFAMPIN] |  |  |  |  | 98% |  |  |  |  |  |
| COC1=CC(=O)C[C@@H](C)[C@]12Oc1c(Cl)c(OC)cc(OC)c1C2=O [GRISEOFULVIN] |  |  |  | 100 µg/mL (≈ 283 µM) |  | 500 µg/mL (≈ 1420 µM) |  |  |  |  |
| CC1(C)CC(=O)C2=C(C1)N(Nc1ccccc1)C(N)=C(C#N)C2c1cc2ccccc2nc1Cl (configuration not stated) | 200 µg/mL (≈ 426 µM) | 250 µg/mL (≈ 532 µM) | 250 µg/mL (≈ 532 µM) | > 1000 µg/mL | 8% | 500 µg/mL (≈ 1060 µM) | 200 µg/mL (≈ 426 µM) | 250 µg/mL (≈ 532 µM) | 0.015 µg/mL (≈ 0.0319 µM) | 200 µg/mL (≈ 426 µM) |
| COc1ccc2nc(Cl)c(C3C(C#N)=C(N)N(Nc4ccc(C)cc4)C4=C3C(=O)CC(C)(C)C4)cc2c1 (configuration not stated) | 200 µg/mL (≈ 389 µM) | 200 µg/mL (≈ 389 µM) | 100 µg/mL (≈ 195 µM) | 500 µg/mL (≈ 973 µM) | 50% | 500 µg/mL (≈ 973 µM) | 200 µg/mL (≈ 389 µM) | 200 µg/mL (≈ 389 µM) | 0.19 µg/mL (≈ 0.37 µM) | 150 µg/mL (≈ 292 µM) |
| O=C(O)c1cn(C2CC2)c2cc(N3CCNCC3)c(F)cc2c1=O [CIPROFLOXACIN] |  | 25 µg/mL (≈ 75.4 µM) |  |  |  |  | 50 µg/mL (≈ 151 µM) | 25 µg/mL (≈ 75.4 µM) |  | 25 µg/mL (≈ 75.4 µM) |
